Assay results from ChEMBL document CHEMBL4229376, “Optimization of the pharmacokinetic properties of potent anti-trypanosomal triazine derivatives” (Eur J Med Chem, 2018).
pIC50: −log10 of the molar value.

How the values were obtained:
[1] = tested on: Trypanosoma brucei brucei; test: Antitrypanosomal activity against suramin-sensitive Trypanosoma brucei brucei Squib 427 after 72 hrs by resazurin dye-based fluorimetric analysis; type: functional, organism-based; settings: Squib 427, 72 h
[2] = Drug metabolism in mouse liver microsomes assessed as CYP450 mediated compound […] by measuring parent compound remaining at 5 uM after 30 mins in presence of NADPH by UPLC/MS/ESI analysis; type: ADME; settings: read-out: Stability
[3] = Drug metabolism in mouse liver microsomes assessed as CYP450 mediated compound […] by measuring parent compound remaining at 5 uM after 60 mins in presence of NADPH by UPLC/MS/ESI analysis; type: ADME; settings: read-out: Stability
[4] = Drug metabolism in mouse liver microsomes assessed as UGT mediated compound […] by measuring parent compound remaining at 5 uM after 30 mins in presence of UDPGA by UPLC/MS/ESI analysis; type: ADME; settings: 0.5 h
Method in brief: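 Metabolic stability was run with mouse liver microsomal fraction (S9) and read as percent parent compound remaining over incubation time. Diclofenac served as the reference compound.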

[5] = Drug metabolism in human liver microsomes assessed as UGT mediated compound […] by measuring parent compound remaining at 5 uM after 15 mins in presence of UDPGA by UPLC/MS/ESI analysis; type: ADME; settings: read-out: Stability
[6] = Drug metabolism in human liver microsomes assessed as UGT mediated compound […] by measuring parent compound remaining at 5 uM after 30 mins in presence of UDPGA by UPLC/MS/ESI analysis; type: ADME; settings: read-out: Stability
[7] = Drug level in Swiss mouse blood infected with Trypanosoma brucei brucei Squib 427 at 50 mg/kg, po bid for 5 days measured after 2 hrs after last dose by UPLC/MS/ESI analysis; type: ADME, organism-based; settings: whole blood, read-out: Drug uptake
[8] = Drug uptake in Swiss mouse blood at 50 mg/kg, po administered as single dose after 4 hrs by UPLC/MS/ESI analysis; type: ADME, organism-based; settings: whole blood, read-out: Drug uptake
Method in brief: (§1)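 Mice were given the compound orally as a single dose of either 25 or 50 mg/kg, one group per dose. Plasma concentrations were followed over time up to 24 h, and the pharmacokinetic parameters were derived from the concentration-time profile.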

[9] = Drug uptake in Swiss mouse blood at 25 mg/kg, po administered as single dose after 0.5 hrs by UPLC/MS/ESI analysis; type: ADME, organism-based; settings: whole blood, read-out: Drug uptake; method in brief: as §1
[10] = Cmax in Swiss mouse infected with Trypanosoma brucei brucei Squib 427 at 50 mg/kg, po bid for 5 days after 24 hrs by UPLC/MS/ESI analysis; type: ADME, organism-based; set-up: dose 50 mg/kg, route oral; settings: in vivo
[11] = Half life in Swiss mouse infected with Trypanosoma brucei brucei Squib 427 at 25 mg/kg, po administered as single dose after 24 hrs by UPLC/MS/ESI analysis; type: ADME, organism-based; settings: in vivo
[12] = AUC (0 to >4 hrs) in Swiss mouse infected with Trypanosoma brucei brucei Squib 427 at 25 mg/kg, po administered as single dose by UPLC/MS/ESI analysis; type: ADME, organism-based; settings: in vivo
[13] = Protein binding in mouse plasma assessed as drug recovery at 10 uM after 6 hrs by equilibrium dialysis and LC-MS analysis; type: ADME, cell-free; settings: read-out: Drug recovery
[14] = Protein binding in 10% FBS in Trypanosoma brucei culture medium assessed as drug recovery at 2 uM after 6 hrs by equilibrium dialysis and LC-MS analysis; type: ADME, cell-free, Bos taurus, Serum; settings: cattle, read-out: Drug recovery

With `Nc1nc(Nc2ccc(F)cc2)nc(Oc2ccc(F)cc2)n1` as the compound, how does the pIC50 [1] read?
The pIC50 was 6.22.

And the remaining at 0.5 h, 5 µM [2]?
Its remaining at 0.5 h, 5 µM is 80%.

And the remaining at 1 h, 5 µM [3]?
The remaining at 1 h, 5 µM was 74%.

What about the Stability [4] of the same compound?
Its Stability is 103%.

And the remaining at 0.25 h, 5 µM [5]?
The remaining at 0.25 h, 5 µM was 107%.

What about the remaining at 0.5 h, 5 µM [6] of the same compound?
Its remaining at 0.5 h, 5 µM is 97%.

What about the concentration at 2 h [7] of the same compound?
Its concentration at 2 h is 2840 ng/mL.

What about the concentration at 4 h [8] of the same compound?
Its concentration at 4 h is 2030 ng/mL.

And the concentration at 0.5 h [9]?
The concentration at 0.5 h was 842 ng/mL.

What about the Cmax [10] of the same compound?
Its Cmax is 3830 ng/mL.

What about the half-life [11] of the same compound?
Its half-life is 51 min.

And the AUC at 4 h [12]?
The AUC at 4 h was 4710 ng·h/mL.

And the recovery at 6 h, 10 µM [13]?
Its recovery at 6 h, 10 µM is 75.4%.

And the recovery at 6 h, 2 µM [14]?
Its recovery at 6 h, 2 µM is 96.1%.
